# Source: PubChem BioAssay
# E coli WT inh – blocks growth of wild type E. coli BW25113; E. coli BW25113 growth inhibition, OD600; inhibition, % at 10 µM; hit rate 0.05% among 20,000; AID 552; in the data active = inhibition above about 40%;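 also: bacteria exposed to compound for 20 hours at 37 °C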
#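 assay system = bacterial strain in a whole-cell growth screen | quantity = inoculum from a 1:1000 dilution of a 1.5 h subculture | buffer or medium = LB broth with 50 µg/mL kanamycin | compound dosing = one dose, 10 µM final | schedule = compound exposure of 20 h at 37 °C | technique = absorbance at 615 nm as a measure of bacterial growth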
# An asterisk follows results filed as active. The sample as a whole holds a higher share of hits than the screen did.
SMILES,E coli WT inh
COCCn1nnnc1C(c1ccccc1OC)N1CCc2ccccc2C1 (centres undefined),-1
COC(=O)CNC(=O)Cc1c(F)cccc1Cl,-12
CC(CNS(=O)(=O)c1cc(Cl)ccc1Cl)CN(C)C (centres undefined),-11
CCOc1cc(S(=O)(=O)N(CC)CC)ccc1Br,4
O=C(CNCCC1=CCCCC1)Nc1ccccc1N1CCCCC1,0
COc1ccc(C(C)(C)C)cc1S(=O)(=O)N1CCN(C)CC1,-16
CCOC(=O)N1CCN(c2cc3[nH]c(=S)[nH]c3cc2F)CC1,10
CCOC(=O)C1CCN(c2c(NCCN3CCN(c4ccccc4)CC3)c(=O)c2=O)CC1,6
C=CCn1c(Cc2csc(N)n2)nnc1SCc1ccc(C(=O)OC)cc1,-17
CS(=O)(=O)N(CC(=O)N1CCc2ccccc2C1)c1ccc2c(c1)OCO2,1
C/C=C(\CS(=O)(=O)c1ccccc1)S(=O)(=O)c1ccccc1,-1
Cc1cc(NS(=O)(=O)c2ccc(N)cc2)no1,5
CC(=O)c1cc(F)c(N2CCN(C(=O)Cc3ccccc3)CC2)cc1C,0
C=CCn1c(N2C(=O)CC(Cc3ccccc3)C2=O)nc2ccccc21 (centres undefined),-16
NC(Cc1ccc(Oc2ccc(O)cc2)cc1)C(=O)O (centres undefined),6
O=C(O)CN1C(=O)c2cccc(Oc3ccc(Cl)cc3)c2C1=O,-17
COc1ccc(-c2noc(CN(C(=O)C(C)(C)C)C(C)C)n2)cc1,-9
CC(C(=O)Oc1ccc2c(c1)OCO2)N1C(=O)c2ccccc2C1=O (centres undefined),19
CCn1cc(C(=O)O)c(=O)c2cc(F)c(N3CCN(C(=O)Nc4ccccc4)CC3)cc21,63*
O=C(c1ccc(-c2ccccc2)cc1)N1CCN(c2ncccn2)CC1,-4
O=C(CN1C(=O)CC(c2ccccc2)=Nc2ccccc21)NCc1ccco1,-4
CCOCCCNC(=O)C1CCN(C(=O)Nc2ccc(Cl)cc2)CC1,-3
O=C(c1cn(-c2ccccc2)nc1-c1cccs1)N1CCN(c2ccccn2)CC1,1
O=c1[nH]c(=O)n([C@H]2C[C@H](O)[C@@H](CO)O2)cc1F,17
Cc1cc(Oc2ccccc2)nc(OCC#N)n1,-18
SMILES,E coli WT inh
CCN1CCN(C(=O)Nc2cccc(C(F)(F)F)c2)CC1,-11
COc1ccc(N(CC(=O)Nc2cc(C)ccc2C)S(=O)(=O)c2c(C)nn(C)c2C)cc1,-1
Cn1c(=O)c2c(nc(SCC(=O)Nc3ccc(N4CCOCC4)c(Cl)c3)n2C)n(C)c1=O,-9
CCn1cc(C(=O)O)c(=O)c2cnc(N3CCNCC3)nc21,45*
Cc1[nH]nc2c1C(CCc1ccccc1)C(C#N)=C(N)O2 (centres undefined),8
O=C1N2c3ccccc3CCc3cccc(c32)C1(O)C(F)(F)F (centres undefined),7
Cc1cc(C)c(S(=O)(=O)N2CCCCC2)c(C)c1-n1ncnn1,-15
CCOC(=O)CNC(=O)Cn1cnc2c(nnn2-c2cccc(Cl)c2)c1=O,-1
Cc1nn2c3c(cnc2c1-c1ccccc1)C(=O)CC(C)C3 (centres undefined),5
O=S(=O)(Nc1ccc2c(c1)OCCO2)c1ccc(Br)s1,-18
Cc1nn(C(=O)c2cc3sccc3[nH]2)c(C)c1C,-2
COc1ccccc1CC1(C)NC(=O)N(CC(=O)Nc2cc(C)on2)C1=O (centres undefined),5
CC(CC(=O)O)CC(=O)Nc1ccccc1C(=O)O (centres undefined),-21
CN(C)CCCC1(c2ccc(F)cc2)OCc2cc(C#N)ccc21 (centres undefined),0
CCn1c(SCC(=O)N2CCC(C(N)=O)(N3CCCCC3)CC2)nnc1-c1ccccc1,-17
CC1=C(C)C(=O)NC(Nc2nc(C)c3cc(C)cc(C)c3n2)N1 (centres undefined),10
COc1cc(OC)c(C2=NOC(C(=O)O)C2)cc1Cl (centres undefined),-20
Cc1cn([C@H]2C=C[C@@H](CO)O2)c(=O)[nH]c1=O,2
CC(=O)c1ccc(NS(=O)(=O)c2cccc(C)c2)cc1,5
CC(O)c1cccc(NC2=CC(=O)CC(C)(C)C2)c1 (centres undefined),-12
CCn1cc(C(=O)O)c(=O)c2cc(F)c(N3CCNCC3)cc21,76*
Cn1c(=O)c2c(nc3sccn32)n(C)c1=O,13
CCCc1cc(=O)[nH]c(Nc2ccc(OC)c(Cl)c2)n1,4
COc1cc2nc(N3CCNCC3)nc(N)c2cc1OC,-16
Cc1cn([C@H]2C[C@H](N=[N+]=[N-])[C@@H](CO)O2)c(=O)[nH]c1=O,72*
SMILES,E coli WT inh
CCN(CC)S(=O)(=O)c1ccc(NCc2ccccc2)nc1,-24
COc1ccccc1OCC(=O)Nc1cccc(C(=O)N2CCOCC2)c1,-11
Cc1ccc(C(CC(=O)N2CCOCC2)c2ccco2)cc1 (centres undefined),-16
CCN(c1ccccc1)S(=O)(=O)c1ccc(F)cc1C,-2
Brc1ccc2ncnc(Nc3ccc(N4CCOCC4)cc3)c2c1,-2
Cc1oc(C(=O)O)cc1CSc1nnc(-c2ccccc2)n1C,-20
O=C(NCc1ccco1)c1cccc(-c2nnc(-c3ccccc3)o2)c1,-1
O=C(N1CCOCC1)N1CCCN(C(=O)N2CCOCC2)CC1,-16
CCn1cc(C(=O)NCc2ccco2)c(=O)c2cc(F)c(N3CCN(C(=O)c4ccco4)CC3)cc21,10
COc1ccc(CCN(Cc2nc(-c3ccccc3)no2)Cc2nc(-c3ccccc3)no2)cc1OC,-17
CCC(Sc1ccccn1)C(=O)Nc1nnc(C)s1 (centres undefined),-13
O=C(CCN1C(=O)c2ccccc2C1=O)N1CCC(c2ccccc2)C1 (centres undefined),1
COc1ccc(S(=O)(=O)N(Cc2ccccc2)Cc2nc(-c3ccccc3)no2)cc1,-18
CC(C)N(C(=O)N1CCC(c2nc(-c3ccncc3)no2)CC1)C(C)C,-3
COC(=O)CCCCCc1ccc(C(C)=O)s1,-1
c1ccc(CNn2nnnc2-c2ccccc2)cc1,1
Cn1cnc2c1c(=O)[nH]c(=O)n2C,2
S=c1[nH]ncn1-c1ccccn1,4
COC(=O)c1ccc(OC(=O)C2CC(=O)N(c3ccc(C)cc3C)C2)cc1 (centres undefined),6
ON1C2CCCCC2N(O)C1c1c(F)c(F)c(F)c(F)c1F (centres undefined),-2
